This note sets out measurements from ChEMBL document CHEMBL1671756, “In vitro and in vivo antifungal susceptibilities of the Mucoralean fungus Cunninghamella” (2010).

Activity calls are given as the source filed them. The calls are words filed in the database; no cut-off is given here.

Assay [1] deals with Cunninghamella bertholletiae. The assay can be described thus: Antifungal activity against Cunninghamella bertholletiae UTHSC 04-2581 infected in neutropenic OF1 mouse assessed as decreased fungal load in kidney at 0.8 mg/kg, iv qd administered 1 day post infection measured after 4 to 5 days relative to untreated control. On the set-up: dose 0.8 mg/kg. The assay is classed as functional, organism-based. Put shortly:
(§1)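 Neutropenic male OF1 mice (cyclophosphamide 200 mg/kg i.p. plus 5-fluorouracil 150 mg/kg i.v., day −1) were given 1 × 10⁴ CFU sporangiospores i.v. in 0.2 ml saline. Treatment from 24 h: 0.8 mg/kg i.v. or oral doses once daily; 10 mice per group. Killed at day 5 (day 4 if moribund). About half of brain, lungs and kidneys homogenized in saline; 10-fold dilutions plated on PDA for 24 h at 35°C; log₁₀ CFU/g tissue.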

The subject of assay [2] is Cunninghamella bertholletiae. The assay is described as follows: Antifungal activity against Cunninghamella bertholletiae FMR-9598 infected in neutropenic OF1 mouse assessed as decreased fungal load in lung at 0.8 mg/kg, iv qd administered 1 day post infection measured after 4 to 5 days relative to untreated control. Further details: dose 0.8 mg/kg. The assay is classed as functional, organism-based. Put shortly: as §1

Assay [3] relates to Cunninghamella bertholletiae. The assay can be described thus: Antifungal activity against Cunninghamella bertholletiae UTSCH 05-2275 infected in diabetic OF1 mouse assessed as decreased fungal load in kidney at 0.8 mg/kg, iv qd administered 1 day post infection measured after 4 to 5 days relative to untreated control. The assay is classed as functional, organism-based. On the set-up: dose 0.8 mg/kg. Put shortly: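 Diabetic OF1 mice (streptozocin 210 mg/kg i.p.; glucose >250 mg/dl) were infected i.v. with 1 × 10⁵ CFU, with ceftazidime cover. Ten per group were treated from day 1 and killed day 5, or day 4 if moribund. Half-organ homogenates (brain, lung, kidney) in 1 ml saline were serially diluted 10-fold on PDA, incubated 24 h at 35°C, and reported as log₁₀ CFU/g tissue.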

In assay [4] the test system is Cunninghamella bertholletiae. The assay can be described thus: Antifungal activity against Cunninghamella bertholletiae UTHSC 04-2581 infected in neutropenic OF1 mouse assessed as decreased fungal load in lung at 0.8 mg/kg, iv qd administered 1 day post infection measured after 4 to 5 days relative to untreated control. The assay is classed as functional, organism-based. Further details: dose 0.8 mg/kg. The method in brief:
as §1

For assay [5], the system named is Cunninghamella bertholletiae. The assay is described as follows: Antifungal activity against Cunninghamella bertholletiae UTHSC 06-1945 infected in neutropenic OF1 mouse assessed as decreased fungal load in kidney at 0.8 mg/kg, iv qd administered 1 day post infection measured after 4 to 5 days relative to untreated control. The assay is classed as functional, organism-based. On the set-up: dose 0.8 mg/kg. Put shortly:
as §1

Assay [6] relates to Cunninghamella bertholletiae. The assay can be described thus: Antifungal activity against Cunninghamella bertholletiae UTHSC 05-2275 infected in diabetic OF1 mouse assessed as increase in mouse survival rate at 0.8 mg/kg, iv qd administered 1 day after infection for 7 days relative to untreated control. The assay is classed as functional, organism-based. On the set-up: dose 0.8 mg/kg. The method in brief:
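Male OF1 mice were made diabetic with streptozocin 210 mg/kg i.p. Diabetes was confirmed by blood glucose >250 mg/dl at day 10. Challenge was 1 × 10⁵ CFU in 0.2 ml saline i.v. (tail vein), with ceftazidime 5 mg/day s.c. on days 1–7. Treatment began 1 day after challenge for 7 days. There were 10 mice/group, checked daily for 20 days. Kaplan-Meier analysis with log-rank comparison.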

In assay [7] the test system is Cunninghamella bertholletiae. The assay can be described thus: Antifungal activity against Cunninghamella bertholletiae UTHSC 06-1945 infected in neutropenic OF1 mouse assessed as increase in mouse survival rate at 60 mg/kg, po qd administered 1 day after infection. On the set-up: dose 60 mg/kg. The format is functional, organism-based. The method in brief: (§2)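 Male OF1 mice, about 30 g, made neutropenic with cyclophosphamide 200 mg/kg i.p. plus 5-fluorouracil 150 mg/kg i.v. 1 day before challenge. Infected i.v. via the lateral tail vein with 1 × 10⁴ CFU of hemacytometer-counted sporangiospores in 0.2 ml saline. Ceftazidime 5 mg/day s.c. on days 1–7. Oral treatment started 24 h after challenge; 10 mice per group; checked daily for 20 days; Kaplan-Meier mean survival time, log-rank test.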

The test system of assay [8] is Cunninghamella bertholletiae. The assay is described as follows: Antifungal activity against Cunninghamella bertholletiae UTSCH 05-2275 infected in diabetic OF1 mouse assessed as decreased fungal load in lung at 60 mg/kg, po qd administered 1 day post infection measured after 4 to 5 days relative to untreated control. The format is functional, organism-based. On the set-up: dose 60 mg/kg. The method in brief: (§3)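 Male OF1 mice (mean 30 g) made diabetic with a single i.p. dose of streptozocin 210 mg/kg; blood glucose >250 mg/dl at day 10 qualified. Ceftazidime 5 mg/day s.c. given on days 1–7. Challenge by lateral tail vein with 1 × 10⁵ CFU sporangiospores in 0.2 ml saline. Oral dosing once daily for 7 days, starting 1 day after challenge. Untreated controls. Ten mice per group.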

Assay [9] deals with Cunninghamella bertholletiae. The assay can be described thus: Antifungal activity against Cunninghamella bertholletiae UTHSC 03-2241 infected in neutropenic OF1 mouse assessed as decreased fungal load in brain at 60 mg/kg, po qd administered 1 day post infection measured after 4 to 5 days relative to untreated control. The format is functional, organism-based. Further details: dose 60 mg/kg. Put shortly: as §1

In assay [10] the test system is Cunninghamella bertholletiae. The assay is described as follows: Antifungal activity against Cunninghamella bertholletiae UTHSC 06-1945 infected in neutropenic OF1 mouse assessed as decreased fungal load in brain at 60 mg/kg, po qd administered 1 day post infection measured after 4 to 5 days relative to untreated control. The format is functional, organism-based. Further details: dose 60 mg/kg. The method in brief: as §1

Assay [11] concerns Cunninghamella bertholletiae. The assay can be described thus: Antifungal activity against Cunninghamella bertholletiae FMR-9598 infected in neutropenic OF1 mouse assessed as decreased fungal load in brain at 60 mg/kg, po qd administered 1 day post infection measured after 4 to 5 days relative to untreated control. The format is functional, organism-based. Further details: dose 60 mg/kg. The method in brief: as §1

For assay [12], the system named is Cunninghamella bertholletiae. The assay is described as follows: Antifungal activity against Cunninghamella bertholletiae FMR-9598 infected in neutropenic OF1 mouse assessed as decreased fungal load in brain at 0.8 mg/kg, iv qd administered 1 day post infection measured after 4 to 5 days relative to untreated control. The format is functional, organism-based. On the set-up: dose 0.8 mg/kg. Put shortly:
as §1

Assay [13] concerns Cunninghamella bertholletiae. The assay is described as follows: Antifungal activity against Cunninghamella bertholletiae UTHSC 05-2275 infected in neutropenic OF1 mouse assessed as increase in mouse survival rate at 25 mg/kg, po bid administered 1 day after infection for 7 days relative to untreated control.
The subject of assay [14] is Cunninghamella bertholletiae. The assay is described as follows: Antifungal activity against Cunninghamella bertholletiae UTHSC 05-2275 infected in neutropenic OF1 mouse assessed as decreased fungal load in brain at 80 mg/kg, po qd administered 1 day post infection measured after 4 to 5 days relative to untreated control. Further details: dose 80 mg/kg. The format is functional, organism-based. Put shortly:
as §1

Assay [15] concerns Cunninghamella bertholletiae. The assay is described as follows: Antifungal activity against Cunninghamella bertholletiae UTSCH 05-2275 infected in diabetic OF1 mouse assessed lung at 60 mg/kg, po qd administered 1 day post infection measured after 4 to 5 days relative to untreated control. On the set-up: dose 60 mg/kg. The assay is classed as functional, organism-based. The method in brief: as §3

Assay [16] concerns Cunninghamella bertholletiae. The assay is described as follows: Antifungal activity against Cunninghamella bertholletiae UTSCH 05-2275 infected in diabetic OF1 mouse assessed as decreased fungal load in kidney at 80 mg/kg, po qd administered 1 day post infection measured after 4 to 5 days relative to untreated control. The assay is classed as functional, organism-based. Further details: dose 80 mg/kg. Put shortly:
as §3

For assay [17], the system named is Cunninghamella bertholletiae. The assay is described as follows: Antifungal activity against Cunninghamella bertholletiae UTHSC 03-2241 infected in neutropenic OF1 mouse assessed as increase in mouse survival rate at 60 mg/kg, po qd administered 1 day after infection. The format is functional, organism-based. Further details: dose 60 mg/kg. The method in brief:
as §2

The test system of assay [18] is Cunninghamella bertholletiae. The assay can be described thus: Antifungal activity against Cunninghamella bertholletiae UTSCH 05-2275 infected in diabetic OF1 mouse assessed as decreased fungal load in brain at 80 mg/kg, po qd administered 1 day post infection measured after 4 to 5 days relative to untreated control. The assay is classed as functional, organism-based. On the set-up: dose 80 mg/kg. The method in brief:
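Diabetic male OF1 mice (streptozocin 210 mg/kg i.p.; glucose above 250 mg/dl) were challenged i.v. with 1 × 10⁵ CFU sporangiospores. Oral once-daily dosing from day 1 for 7 days; 10 mice per group. Killed at day 5 (day 4 if moribund). About half of each organ homogenized in saline; serial 10-fold dilutions plated on PDA for 24 h at 35°C; log₁₀ CFU/g tissue.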

Regarding `C[C@@H]1[C@H](O)[C@@H](C)/C=C/C=C/C=C/C=C/C=C/C=C/C=C/[C@H](O[C@@H]2O[C@H](C)[C@@H](O)[C@H](N)[C@@H]2O)C[C@@H]2O[C@](O)(C[C@@H](O)C[C@@H](O)[C@H](O)CC[C@@H](O)C[C@@H](O)CC(=O)O[C@H]1C)C[C@H](O)[C@H]2C(=O)O` [AMPHOTERICIN B], the outcome in assay [1], in assay [2], in [3], in [4], in assay [5] and in [6] was Active.

Regarding `CC[C@@H]([C@H](C)O)n1ncn(-c2ccc(N3CCN(c4ccc(OC[C@@H]5CO[C@@](Cn6cncn6)(c6ccc(F)cc6F)C5)cc4)CC3)cc2)c1=O` [POSACONAZOLE], the result in assay [7], in [8], in [9], in [10], in assay [11] and in [12] was Active. Besides, the result in assay [14], in [15], in assay [16], in [17] and in assay [18] was Active. Moreover, the outcome in assay [13] was inactive.
